# dFosB activator = activators of delta FosB homodimer, primary screen, biochemical, fluorescence polarization, TAMRA-CDK5 oligo, single point. Protein FosB (Mus musculus), P13346. purified delta FosB; percent of positive-control signal above neutral wells. activation, % at 25 µM. 340,000 compounds, 0.99% hits. AID 493131, 2011;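 active = mean activation above about 17%, with every replicate also reaching it, limit read from the data, passing the limit was not always enough; inconclusive = only one of the two conditions met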
# SR-BI DiI-HDL act = activators of SR-BI mediated DiI-HDL uptake, primary screen, ldlA[mSR-BI] CHO cells, DiI fluorescence; 3 h; 100 = double the neutral-control signal; activation, % at 12.5 µM; 320,000 compounds, 0.096% hits; AID 504775, 2011;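 active = mean replicate activation of at least 60% and every replicate at or above 60%; inconclusive = mean or all-replicate condition met, but not both; inactive = mean below 60% and not all replicates reaching 60%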;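 also: 0% = median plate neutral-control signal and 100% = twice that signal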
#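 System: LDL receptor-deficient CHO ldlA cells overexpressing murine SR-BI | Timing: 3 h uptake period with compound, 37 °C | Medium: HEPES-buffered (25 mM, pH 7.4) F12 plus 0.5% BSA | Dosing: Single-point compound dose | Signal: Bottom-read fluorescence, 550/595 nm | Read-out: Retained DiI signal reflecting DiI-HDL uptake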
# CDK5 p35 inh = inhibitors of human CDK5/p35 kinase, primary screen, biochemical, single concentration | Cyclin-dependent kinase 5 (Homo sapiens) + Cyclin-dependent kinase 5 activator 1 (Homo … | Recombinant CDK5/p35, ADP-Glo luminescence, 60 min | inhibition, % at 10 µM | 330,000 compounds, 0.01% hits;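 active = highest replicate inhibition of at least 50% and at least 75% of replicates reaching 50%; inconclusive = only one of the two criteria met; inactive = both criteria failed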;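 also: plate controls were DMSO neutral control for no effect and GW8510 at 10 µM for full effect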
# Target sequence (Q00535 whole entry, looked up): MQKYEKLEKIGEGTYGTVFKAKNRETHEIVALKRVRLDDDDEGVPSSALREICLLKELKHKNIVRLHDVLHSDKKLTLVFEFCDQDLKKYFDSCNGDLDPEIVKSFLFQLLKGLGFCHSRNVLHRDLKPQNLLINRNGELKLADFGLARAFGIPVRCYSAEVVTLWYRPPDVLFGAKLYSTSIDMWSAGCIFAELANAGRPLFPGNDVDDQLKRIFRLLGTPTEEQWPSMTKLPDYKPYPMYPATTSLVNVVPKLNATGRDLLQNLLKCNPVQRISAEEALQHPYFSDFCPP
# Target sequence (Q15078 whole entry, looked up): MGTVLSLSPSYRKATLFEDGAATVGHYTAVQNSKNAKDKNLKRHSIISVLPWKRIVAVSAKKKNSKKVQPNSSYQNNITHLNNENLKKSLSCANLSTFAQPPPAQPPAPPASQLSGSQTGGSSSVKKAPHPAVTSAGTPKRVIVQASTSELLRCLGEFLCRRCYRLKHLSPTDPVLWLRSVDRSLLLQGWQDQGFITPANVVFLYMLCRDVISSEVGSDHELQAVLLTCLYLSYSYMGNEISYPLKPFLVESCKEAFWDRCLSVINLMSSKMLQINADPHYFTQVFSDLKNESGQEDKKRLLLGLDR
# SR-BI HDL uptake = inhibitors of SR-BI mediated HDL lipid uptake, primary screen, ldlA[mSR-BI] cells, fluorescence, single point | ldlA[mSR-BI] CHO cells, DiI-HDL uptake fluorescence, 3 h | Scavenger receptor class B member 1 (Mus musculus), Q61009 | inhibition, % at 12.5 µM | 320,000 compounds, 0.96% hits;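 active = mean replicate inhibition of at least 70% and a set share of replicates each scoring 70 or more; inconclusive = meets just one of the two criteria; inactive = fails both criteria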;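 also: 0% = median of neutral control wells and 100% = median of positive control wells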
# DiI quench = quenches DiI-HDL fluorescence, an SR-BI assay artifact | shares compounds with SR-BI HDL uptake | cell-free DiI-HDL fluorescence quenching, 30 min | AC50, µM (highest dose often 35 µM), for the others: at the highest dose activity change, negative = quenching | 470 compounds, 20% hits | AID 540326;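 active = quenching, a falling signal, with AC50 below a set limit tied to the top valid dose, actives reach about 32 µM in these data; inconclusive = no clear call, values can overlap the other calls; inactive = rising signal, and the rest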
# Active calls of the source: *; i = inactive; ? = inconclusive; . = not tested or not shown; ! = not active in a repeat. This is a sample that favours compounds with a hit; in the whole collection about 2% have one here.
SMILES,dFosB activator,SR-BI DiI-HDL act,CDK5 p35 inh,SR-BI HDL uptake,DiI quench
COc1cc(C(=S)N2CCCC2)ccc1OC(=O)c1ccc(Cl)cc1[N+](=O)[O-],-7,-112,1,112*,-15%
CCOC(=O)C1=C(CNCCOc2ccc(OC)cc2)NC(=O)NC1c1ccc2c(c1)OCO2 (stereo not drawn),-12,-72,-1,?,-4%
COCCNC(=O)CSc1ccccc1C(=O)NCC1CCCCC1,1,22,-1,-22,.
COc1ccc(CCN(Cc2nc3ccccc3c(=O)[nH]2)C(=O)C2CC2)cc1,-6,15,-1,-15,.
CC(C)(C)N(Cc1ccccc1)C(=O)COC(=O)CN1C(=O)NC2(CCCC2)C1=O,-4,-76,-1,76*,2%
Cc1c(C(=O)Nc2ccc(Cl)cc2)c2ccccn2c1CCc1ccncc1,-8,-97,-1,97*,32µM*
CCOC(=O)CSc1c(-c2ccc(Cl)cc2)[nH]c2ccccc12,-7,-75,-1,75*,-12%
COc1cc(NC(=O)c2ccccc2Cl)ccc1NC(=O)c1cccs1,-7,-67,3,67,.
COc1ccc(/C=N/Nc2nc(N3CCCC3)nc(N3CCCC3)n2)cc1,-2,-10,1,10,.
Cc1nnc(N2CCC(C(=O)N3CCCCCC3)CC2)c2nn(-c3ccc(Cl)cc3)c(C)c12,-14,-44,.,44,.
CCCNC(=O)CSc1nc2[nH]ncc2c(=O)[nH]1,-14,35,1,-35,.
C/C(=N\Nc1cc(C)nc(-c2ccccc2O)n1)c1ccccc1,1,-55,-4,55,.
Cc1cc(=O)oc2c(C)c(OCC(=O)NCCCN3CCOCC3)ccc12,-4,6,-1,-6,.
COc1ccc(OC)c(Nc2ccc(Nc3cc(OC)ccc3OC)nn2)c1,-5,-86,2,86*,5.1µM*
Cc1c(C(=O)N2CC3(CC(c4cccc(NC(=O)CC(c5ccccc5)c5ccccc5)c4)=NO3)C[C@@H]2C(N)=O)cc([N+](=O)[O-])cc1[N+](=O)[O-] (stereo partly drawn),-7,-14,-2,14,i
COc1ccc(NC(=O)CN2CCN(CC(=O)Nc3ccc(OC)c(OC)c3)CC2)cc1,3,-72,-2,?,-2%
Cc1ccccc1NC(=O)NCC1CCN(c2ccc(S(=O)(=O)N3CCOCC3)cc2)CC1,6,-82,0,82*,-2%
CN(Cc1ccccc1N1CCCC1)C(=O)c1cc2cc(Cl)ccc2o1,-10,-70,1,70*,-9%
O=C(N/N=C\c1ccc(CNS(=O)(=O)c2ccc(Cl)cc2)o1)C(=O)Nc1ccc(Oc2ccccc2)cc1,4,-68,.,68,.
Nc1ccc(-c2nc3ncccc3o2)cc1,2,20,0,-20,.
C=C(CN(C)C)C(=O)c1ccc(OC2OC(COC(C)=O)C(OC(C)=O)C(OC(C)=O)C2OC(C)=O)cc1 (stereo not drawn),21*,-94,1,94*,-1%
Cn1c(C(=O)N2CCN(Cc3ccc4c(c3)OCO4)CC2)cc2c(=O)n(C)c3ccccc3c21,7,-76,0,76*,.
Cc1c(C(=O)Nc2cccc(Cl)c2)c2ccccn2c1CCc1ccncc1,-12,-94,1,94*,25µM*
COC(=O)c1[nH]c2cc(OC)ccc2c1NC(=O)c1ccc2c(c1)OCO2,5,-72,0,72*,12µM*
CCCN(CCC)Cc1c(C(=O)N/N=C/c2c[nH]c3ccccc23)nnn1-c1nonc1N,-29,24,0,-24,.
SMILES,dFosB activator,SR-BI DiI-HDL act,CDK5 p35 inh,SR-BI HDL uptake,DiI quench
CN(C)CCN(C(=O)c1ccc(S(=O)(=O)N(C)c2ccccc2)cc1)c1nc2cc3c(cc2s1)OCCO3,47*,12,-7,-12,.
COCCCNC(=S)N1CCC(C(=O)c2ccc(Cl)cc2)CC1,-1,-20,1,20,.
CCOc1ccccc1/C=N/NC(=O)c1c(C)nc2ccc(Br)cn12,-3,-66,1,66,.
COc1cc(C(=O)N2CCCc3ccccc32)cc(OC)c1OC,1,-30,2,30,.
CCOC(=O)c1c(C)[nH]c(C)c1C(=O)COC(=O)c1cccc(C)c1O,-3,11,-5,-11,.
CCN(CC)S(=O)(=O)c1ccc(-c2nnc(SCc3nnc(-c4ccc(C)cc4)o3)o2)cc1,-3,-39,0,39,.
CN(C)C(=O)[C@H]1C[C@H]1[C@@H](O)[C@H](CO)NC(=O)[C@H](Cc1ccccc1)NC(=O)OC(C)(C)C,2,16,-2,-16,.
CCOc1ccc(NC(=O)CN2CCN(CC(=O)Nc3ccc(N(C)C)cc3)CC2)cc1,-3,-86,1,86*,-13%
Cc1cc(N2CCOCC2)ccc1/C=C\[N+](=O)[O-],-1,-11,0,11,.
CCCCN1CC(=O)N2[C@H]3c4ccc(OC)cc4OC[C@@H]3[C@H](C(=O)OCC)[C@]2(C)C1=O,-4,13,1,-13,.
CCN=C1SC(CC(=O)Nc2ccccc2OCC)C(=O)N1CC (stereo not drawn),-10,-70,1,70,.
CNc1cnn(-c2ccc(C)cc2)c(=O)c1Sc1ccc(C)cc1,-8,-70,1,70*,1%
Cc1cc(C)nc(N2CCC(C(=O)N3CCN(c4cc(Cl)ccc4C)CC3)CC2)n1,-15,-103,-1,102*,-2%
Cc1ccc(S(=O)(=O)c2nc(S(=O)(=O)c3ccccc3)sc2N2CCN(C)CC2)cc1,-1,19,2,-19,.
COc1cc(/C=N/Nc2ccccc2)ccc1O,-5,-4,1,4,.
CCn1c(COc2ccccc2)nnc1SCC(=O)c1cccc([N+](=O)[O-])c1,-11,-27,0,27,.
COc1ccc(-c2[nH]c(-c3ccc(F)cc3)nc2SCC(=O)NC2CCCC2)cc1,-9,-78,0,78*,26µM*
COc1ccc(C2c3sc(=O)[nH]c3SC3C4CCC(C4)C23)cc1OC (stereo not drawn),-8,-72,0,?,-9%
COc1ccc(NS(=O)(=O)c2cccc(C(=O)N3CCN(Cc4cc(OC)ccc4OC)CC3)c2)cc1,-5,-74,0,74*,.
COC(=O)C1OC(OC2CC[C@]3(C)C(CC[C@@]4(C)[C@@H]3CC=C3[C@@H]5CC(C)(C)CC[C@]5(C(=O)OC5OC(CO)C(O)C(O)C5O)CC[C@]34C)C2(C)C)C(O)C(O)C1O[C@H]1OCC(O)C(O)C1O (stereo partly drawn),-10,119*,2,-119,.

# Source: PubChem BioAssay
